Compound activity: PubChem BioAssay, Broad Institute
The list is not random: actives were taken first. Their share in the collection is about 4%.
C2C12 statin: protects C2C12 myotubes from simvastatin toxicity; AID 602340; ATP luminescence, 48 h; scaled: DMSO 0, geranylgeraniol control 100; rescue of ATP level, % at 7.49 µM; 0.78% of 330,000 active;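 active = mean ATP rescue above about 67%, or every replicate alone reaching that limit, limit read from the data, passing the limit was not always enough; inconclusive = no clear call, values can overlap the other calls; inactive = mean under the limit and some replicate under it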;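 note: myotubes were challenged with 10 µM simvastatin during compound exposure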
FGF22 binding: FGF22 (human) thermal shift binding | 1.5% of 340,000 active | AID 651658 | Q9HCT0 | recombinant FGF22 thermal shift, SYPRO orange fluorescence; percent of sucrose octasulfate shift, DMSO zero | activity (Tm shift, normalised), % at 9.99 µM;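 active = mean Tm shift, scaled 0 neutral to 100 positive control, at about 1.3% or above, every replicate too, limit read from the data; inconclusive = no clear call, values can overlap the other calls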
SIRT5 inh: sirtuin-5 (human) deacylase inhibition; Q9NXA8; Purified SirT5, succinyl-peptide AMC, trypsin-coupled fluorescence; inhibition, % at 15 µM; 1.1% of 330,000 active; in the data active = inhibition above about 15%; inconclusive = no clear call, values can overlap the other calls
FN deposition inh: fibronectin deposition inhibition; inhibition, % at 12.6 µM; 0.086% of 350,000 active; AH1F fibroblasts, Alexa488-fibronectin deposition fluorescence, overnight;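 active = mean inhibition across replicates of 30% or more, regardless of how many single replicates reach that level; inconclusive = mean under 30% yet at least half of replicates reach 30%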;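 note: positive control wells lacked labelled fibronectin entirely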
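material = AH1F fibroblast monolayer depositing Alexa488-labelled fibronectin into matrix | amount = 10000 AH1F cells/well | buffer or medium = DMEM plus 2% serum, read in PBS | incubation = 1 h cell adhesion before compound, then overnight fibronectin incubation | detection = fluorescence at 485 nm excitation, 525 nm emission | evaluation = percent inhibition as loss of matrix-bound fibronectin fluorescence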
E-sel inducer: induces E-selectin expression in human endothelial cells; activation, % at 7.58 µM; HUVEC E-selectin immunofluorescence imaging; normalized: neutral wells 0, TNF-alpha wells 100; AID 686992; P16581; 0.37% of 260,000 active;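 active = mean E-selectin-positive cell signal at least 10% of the positive control, reached in at least 60% of replicates, without over 20% cell loss; inconclusive = no rule given, readout overlaps actives, possibly toxicity-flagged; inactive = the rest, including those meeting only one limit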
Target sequence (P16581 whole entry, looked up): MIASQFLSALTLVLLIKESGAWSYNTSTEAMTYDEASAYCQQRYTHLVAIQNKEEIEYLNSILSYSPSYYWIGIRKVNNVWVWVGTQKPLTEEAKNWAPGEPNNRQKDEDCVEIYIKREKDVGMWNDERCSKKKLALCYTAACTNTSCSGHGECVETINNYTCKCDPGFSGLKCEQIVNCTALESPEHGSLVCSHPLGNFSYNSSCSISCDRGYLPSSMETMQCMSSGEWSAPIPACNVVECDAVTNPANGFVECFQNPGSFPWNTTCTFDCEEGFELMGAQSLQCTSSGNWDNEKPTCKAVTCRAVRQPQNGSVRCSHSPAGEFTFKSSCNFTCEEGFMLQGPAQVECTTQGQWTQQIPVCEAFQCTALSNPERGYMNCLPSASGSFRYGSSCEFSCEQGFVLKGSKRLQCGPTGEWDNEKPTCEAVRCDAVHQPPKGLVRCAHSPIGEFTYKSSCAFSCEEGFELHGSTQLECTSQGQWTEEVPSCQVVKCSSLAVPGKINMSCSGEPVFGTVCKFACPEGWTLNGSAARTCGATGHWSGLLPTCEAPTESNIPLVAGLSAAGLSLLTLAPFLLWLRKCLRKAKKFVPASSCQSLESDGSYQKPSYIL
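Read-out basis: % PE-positive cells; Test system: HUVEC primary endothelial cells; Technique: immunofluorescence imaging; Dosing: single-point compound dose.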
rRNA inh HTS: inhibitors of bacterial rRNA selective over humanized ribosomes. E. coli WT GFP vs humanized-ribosome RFP mutants, fluorescence, 24 h; hits give low values; DMSO median 0, no signal -100. GFP signal change (wild-type ribosome), % (test concentration not listed). 1.6% of 350,000 active. AID 720706;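 active = significant combined selectivity score with lowered wild-type GFP, culture density cut under 30%, mutant RFP and density less affected; inactive = any of these conditions unmet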
AID977621: growth inhibition of wild-type GFP E. coli, dose response, H69 mutant RFP, cherry-pick | shares compounds with rRNA inh HTS | E. coli wild-type GFP strain growth, fluorescence, 24 h | activity change, negative = inhibition at 50 µM | 1,900 tested, under 10 active | AID 977621;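 active = Wild-type ribosome reporter drop at least double the humanized mutant ribosome reporter drop, growth loss under a set limit; inconclusive = no clear call, values can overlap the other calls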;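 note: wild-type GFP and H69 mutant RFP strains grown together 50/50 in each well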
AID977628: growth of wild-type and h24-humanized E. coli strains – h24 mutant RFP vs wild-type GFP, cherry-pick, dose response; shares compounds with rRNA inh HTS; E. coli WT GFP strain growth, fluorescence, 24 h; activity change, negative = inhibition at 50 µM; 1,900 tested, under 10 active; AID 977628;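 active = compound lowering the normal-ribosome reporter at least twice as much as the humanized-ribosome reporter, growth loss under a set limit; inconclusive = no clear call, values can overlap the other calls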;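 note: wild-type GFP and h24 humanized RFP strains co-cultured 1 to 1 per well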
* = called active by the depositor; ? = inconclusive; . = not tested or not shown; ! = not confirmed by another sample.

SMILES	C2C12 statin	FGF22 binding	SIRT5 inh	FN deposition inh	E-sel inducer	rRNA inh HTS	AID977621	AID977628
Cc1cc(NC(=O)CSc2nc(C3CC3)nc3sc(C)c(C)c23)no1	32.5	.	.	-3.2	.	.	.	.
O=C(c1cnccn1)N1CC(=O)N2[C@H](CO)[C@H](c3ccc(C#CC4CC4)cc3)[C@@H]2C1	.	.	1.8	-1.6	0.3	3.6	.	.
C=C(C)Cn1c(SCC(=O)O)nc2c1c(=O)[nH]c(=O)n2C	-5.1	-0.1	0.1	-1.5	.	-12.4*	?	?
C[C@@H]1CN([C@@H](C)CO)C(=O)c2cc(NC(=O)CCCCCC(=O)Nc3ccccc3N)ccc2O[C@@H]1CN(C)S(=O)(=O)c1ccccc1	.	-0.4	2.4	.	1.4	-2.8	.	.
c1coc(CSc2ncnc3c2oc2ccccc23)c1	3.5	-0.1	-4.6	1.2	.	-22.9*	-6.33	-5.49
CCC(=O)N(C)C[C@@H]1Oc2cc(C#CCC(C)C)ccc2S(=O)(=O)N([C@H](C)CO)C[C@@H]1C	-0.3	0.0	-2.0	11.6	-0.2	-1.1	.	.
CCOc1cc(/C=C(\CC(=O)O)c2nc3ccccc3s2)ccc1OC	.	-0.5	2.6	-3.5	3.3	-20.5*	-8.04	-11.7
Cc1ccc(-c2n[nH]c(=S)n2C)cc1	16.7	.	.	.	.	.	.	.
O=C(COc1ncnc2cc(Cl)ccc12)c1ccc2c(c1)OCCO2	-0.9	-0.2	-1.4	-1.3	.	11.0	.	.
CC(C)OC(=O)C[N+](C)(C)CCN1C(=O)C2C(c3ccccc3)C=CC(c3ccccc3)C2C1=O (stereo not given)	.	0.5	25.5*	0.4	.	-34.5*	-13.2	-14
O=C(Nc1ccccc1F)N1CC(=O)N2[C@H](CO)[C@@H](c3ccc(C#CC4CC4)cc3)[C@@H]2C1	.	.	0.6	.	-0.3	3.5	.	.
CN(c1ccc(C(=O)NCc2cccs2)cc1)S(=O)(=O)c1ccccc1	4.4	-0.1	.	0.4	5.2	-18.2*	-5.31	-4.86
O=C(Nc1ccc(Cl)c(Cl)c1)c1ccc(Cl)c(Cl)c1	0.2	0.1	-4.8	7.6	0.5	-17.1*	-16.8	-6.56
CC(C)NC(=O)Nc1cccc2c1O[C@H](CN(C)C)[C@@H](C)CN(C)C2=O	.	.	.	-12.2	.	1.6	.	.
CCOC(=O)c1cnc2c(ccc3ccccc32)c1NCCCN(C)C	11.5	-0.3	-5.2	4.6	0.1	-26.2*	-4.27	.
CNC(=O)C[C@@H]1CC[C@@H]2[C@H](COC[C@@H](O)CN2Cc2ccncc2)O1	-9.7	0.3	-2.5	4.3	-0.1	-0.4	.	.
Cc1noc(C)c1NC(=O)Nc1ccc2c(c1)C(=O)N([C@H](C)CO)C[C@H](C)[C@H](CN(C)C(=O)Nc1ccc3c(c1)OCO3)OCCCC[C@@H](C)O2	.	0.3	-0.4	-1.4	-0.4	4.7	-7.1	?
NC(=O)c1ccsc1NC(=O)COC(=O)CSc1ccc(Cl)cc1	8.0	0.2	4.6	-9.1	.	-20.7*	.	?
CCN(CC)CC(=O)Nc1ccc(-c2ccc(NC(=O)CN(CC)CC)c(OC)c2)cc1OC	.	0.0	-1.3	6.7	.	-23.0*	-25.2	.
Cc1cc(-c2ccc(C)c(S(=O)(=O)NCC3CCN(Cc4ccccc4F)CC3)c2)on1	-33.3	0.1	-3.0	-12.4	0.3	-16.1*	-9.02	-6.59
S=c1nc(-c2cc(Cl)cc(Cl)c2)[nH][nH]1	.	-0.3	5.9	-1.3	.	-16.7*	-14	?
C[C@@H]1CN(C)C(=O)c2cccc(N(C)C)c2O[C@@H]1CN(C)C(=O)OC(C)(C)C	.	.	.	-8.8	.	-2.3	.	.
O=S(=O)(c1ccc(F)cc1)N1C[C@@H]2N[C@H](C1)C2c1ccc(/C=C/c2ccccc2)cc1 (stereo not given in full)	.	0.4	.	-23.5	0.1	-27.7*!	-1.33	.
C[C@@H]1CN([C@@H](C)CO)C(=O)c2cc(NC(=O)CCCN(C)C)ccc2O[C@@H](C)CCCCO[C@H]1CN(C)CC1CCCCC1	-54.2	-0.6	-0.2	.	0.0	1.9	.	.
O=C(O)c1cc(-c2cccs2)nn1-c1cccc(Cl)c1	5.2	0.0	0.6	7.1	-0.6	-33.1*	-8.64	?
SMILES	C2C12 statin	FGF22 binding	SIRT5 inh	FN deposition inh	E-sel inducer	rRNA inh HTS	AID977621	AID977628
COc1ccc(OC(C)C(=O)Nc2cccc(F)c2)cc1 (stereo not given)	.	0.2	0.9	9.1	.	-22.8*	-1.75	?
COc1cc(OC)c(C(=O)OCC(=O)Nc2cccc(S(=O)(=O)NC3=NCCCCC3)c2)cc1OC	2.1	-0.1	2.0	5.7	1.3	.	.	.
COc1cccc(C(=O)C2CCCN(C/C=C/c3ccccc3OC)C2)c1 (stereo not given)	10.5	-0.1	-3.1	.	.	-29.0*	?	?
Cc1ccnc(NC(=O)c2ccccc2[N+](=O)[O-])c1	5.4	.	.	.	.	.	.	.
CC1Cc2cc(S(=O)(=O)N3CCN(c4cccc(Cl)c4)CC3)ccc2N1C(=O)C1CC1 (stereo not given)	-22.3	0.1	-2.4	2.7	.	-25.5*	-5.45	-8.8
CCCNC(=O)N(C)C[C@H]1Oc2ncc(-c3ccc(OC)cc3)cc2C(=O)N([C@H](C)CO)C[C@H]1C	14.4	-0.1	-2.6	.	-0.2	2.0	.	.
CN(NC1OC(=O)c2ccccc21)c1c([N+](=O)[O-])cc(C(F)(F)F)cc1[N+](=O)[O-] (stereo not given)	-5.5	-0.5	-3.8	6.3	0.2	-2.2	.	.
O=C(CSc1ncc(S(=O)(=O)c2ccccc2)c(=O)[nH]1)Nc1ccccc1Cl	.	0.1	1.2	-6.6	.	-30.0	.	.
CCOC(=O)CCSc1nc(N2CCOCC2)c2c(c1C#N)CC(C)(C)OC2	.	0.0	11.9	0.1	-0.1	6.4	.	.
O=C(/C=C/c1ccc(OCCCF)cc1)Nc1ccnc(-c2ccncc2)n1	.	0.1	-1.2	2.6	0.5	-1.8	.	.
CCOC(=O)N1CCN(C2=NC3(CCCCC3)C(C#N)C(=O)N2)CC1 (stereo not given)	-5.8	.	.	10.2	.	.	.	.
C[C@H](CO)N1C[C@H](C)[C@H](CN(C)S(=O)(=O)c2cccs2)OCCCC[C@H](C)Oc2ccc(NC(=O)C3CCCCC3)cc2C1=O	.	0.2	12.3	.	1.1	-1.0	.	.
O=C(Nc1cccc(S(=O)(=O)c2cccc(NC(=O)C3CC3)c2)c1)C1CC1	-1.2	-0.2	-8.7	.	.	-23.2*	?	-9.13
